# From PubChem
# PKD1 inh – inhibitors of human PKD1 kinase, biochemical, fluorescence polarization | PKD1 kinase fluorescence polarization assay | inhibition, % (test concentration not listed) | AID 797, 2007 | 200,000 tested, 0.056% active | Serine/threonine-protein kinase D1 (Homo sapiens), Q15139
# ABCB1 inh – ABCB1 efflux pump inhibitors, primary screen, cell-based, multiplex, flow cytometry, ABCG2 counter-screen; CCRF-Adr cells, JC-1 efflux; inhibition, % at 6.6 µM; 190,000 tested, 0.067% active; ATP-dependent translocase ABCB1 (Homo sapiens), P08183; in the data active means inhibition above about 40%;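 further: 0% = vehicle and 100% = reference inhibitor; higher value means more JC-1 retained so stronger ABCB1 efflux block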
# Avidin bead fluor – green autofluorescence of compounds with avidin beads – biophysical, 488/530 nm, flow cytometry, artefact control, profiling panel; compound fluorescence 488/530 nm; active compounds read high; fluorescence (KMESF) at 10 µM; AID 1775, 2009; 220,000 tested, 0.38% active; in the data active means fluorescence above about 47
# ABCG2 inh – ABCG2 efflux pump inhibitors, primary screen, multiplex with ABCB1, IgMXP3 cells, flow cytometry. 190,000 tested, 0.1% active. Broad substrate specificity ATP-binding cassette transporter ABCG2 (Homo sapiens), Q9UNQ0. AID 1325, 2008. JC-1 efflux. inhibition, % at 6.6 µM;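 active means inhibition above 80%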;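 further: 0% = DMSO and 100% = nicardipine control wells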
# Target sequence (Q9UNQ0 whole entry, looked up): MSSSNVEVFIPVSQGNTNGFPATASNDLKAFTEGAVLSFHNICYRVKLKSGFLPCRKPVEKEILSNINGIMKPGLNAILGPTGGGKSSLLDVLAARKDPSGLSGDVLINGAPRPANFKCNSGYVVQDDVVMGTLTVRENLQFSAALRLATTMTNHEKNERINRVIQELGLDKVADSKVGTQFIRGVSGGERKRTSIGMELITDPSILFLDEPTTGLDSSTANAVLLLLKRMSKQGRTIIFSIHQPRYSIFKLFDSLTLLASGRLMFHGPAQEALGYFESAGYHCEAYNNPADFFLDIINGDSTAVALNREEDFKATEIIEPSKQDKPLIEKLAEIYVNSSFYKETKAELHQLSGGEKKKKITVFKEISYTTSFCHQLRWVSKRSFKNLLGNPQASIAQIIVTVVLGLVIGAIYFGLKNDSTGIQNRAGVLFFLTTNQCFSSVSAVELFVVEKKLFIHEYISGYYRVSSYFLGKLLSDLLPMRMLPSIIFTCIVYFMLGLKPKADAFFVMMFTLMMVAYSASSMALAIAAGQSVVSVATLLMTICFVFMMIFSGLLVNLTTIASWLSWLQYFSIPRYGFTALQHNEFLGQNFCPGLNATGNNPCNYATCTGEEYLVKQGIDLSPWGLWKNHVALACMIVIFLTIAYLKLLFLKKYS
#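 Assay system – ABCG2 IgMXP3 and barcoded ABCB1 CCRF-Adr cell mix · Input – 3 million cells/mL in well · Reagent – JC-1 fluorescent substrate · Compound – single test compound dose, 6.6 µM final · Timing – 10 min exposure at 25 °C with rotation, no wash · Detection – flow cytometry of retained JC-1 fluorescence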
# L major viab – Leishmania major promastigote growth inhibition, primary screen; Leishmania major promastigotes, resazurin fluorescence viability; inhibition, % at 10 µM; 200,000 tested, 9% active;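 further: promastigotes grown with compound for 44 hours at 28 °C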
# GSH fluor – compound fluorescence on glutathione beads, profiling panel, artefact control, biophysical, 488/530 nm, flow cytometry | GSH beads flow cytometry, compound fluorescence 488/530 nm; active compounds read high | fluorescence (KMESF) at 10 µM | 190,000 tested, 0.25% active | AID 1776, 2009; in the data active means fluorescence above about 89;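 further: glutathione beads carrying GST-tagged Bcl family fusion proteins plus one bare bead set; values are compound well signal with DMSO vehicle wells as background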
# * marks the source's active call; other numbers are inactive results; nt = no result given. Many of the other results were omitted from the sample, so hits are more common in it than they were. Unless noted, no stated cut-off is given here; in the data, active means inhibition above about 50%; inactive means the rest.
SMILES,PKD1 inh,ABCB1 inh,Avidin bead fluor,ABCG2 inh,L major viab,GSH fluor
COc1cc(CNCCN2CCOCC2)ccc1OCc1c(Cl)cccc1Cl,-3.6,4.4,8,15.1,86.4*,11
O=C(N/N=C/c1sc(N2CCOCC2)nc1-c1ccccc1)c1ccccc1Cl,-3.3,0.2,11,4.6,1.9,14
O=C(CN(c1ccc2c(c1)OCCO2)S(=O)(=O)c1ccccc1)N1CCN(Cc2ccccc2)CC1,-7.9,1.9,7,-1.4,15.5,17
C[C@H](NC(=O)c1nc[nH]c1C(=O)N[C@@H](CCCCNC(=O)OC(C)(C)C)C(=O)OC(C)(C)C)c1ccccc1,nt,nt,14,nt,nt,nt
CCN1CCN(CCCNC(=O)c2cc3cc4ccc(OC)cc4nc3o2)CC1,5.8,1.0,11,5.6,100.2*,36
CC1(C)CC(=O)C2=C(C1)OC(N)=C(C#N)C2c1ccoc1 (centres undefined),3.5,0.0,30,0.0,0.1,61
COc1ccc2ncc(S(=O)(=O)c3ccccc3)c(N3CCN(c4ccccc4)CC3)c2c1,-5.7,16.3,12,24.4,99.1*,10
O=C(NCCOc1ccccc1)c1ccccc1[N+](=O)[O-],-8.2,0.8,8,8.8,-4.8,8
CN1C(=O)COc2ccc(C(=O)c3ccccc3C(=O)O)cc21,11.9,0.5,4,0.4,-7.4,9
CN(C)S(=O)(=O)c1cc(NC(=O)Cn2ccsc2=N)ccc1Cl,-1.9,0.5,11,0.3,-1.3,16
Fc1cccc(Cc2noc(CN3CCOCC3)n2)c1,-3.0,0.6,6,0.8,-3.7,17
CCN(CC)C(=O)CSc1nc(O)cc(=O)n1CC,-4.6,0.5,156*,1.3,-4.3,14
Cc1cc(CN(C)C(=O)c2cc(COc3ccc(F)cc3Cl)on2)n[nH]1,-3.7,1.0,10,3.9,-7.2,9
O=C(O)c1cccc(NC(=S)NC(NC(=O)c2cccc([N+](=O)[O-])c2)C(Cl)(Cl)Cl)c1 (centres undefined),nt,nt,11,nt,nt,nt
CCOC(=O)/C(C#N)=C/Nc1cc(OC)ccc1OC,-9.1,-1.3,4,20.8,1.5,9
O=C(O)CCCNc1c(C(=O)Nc2ccc(Cl)cc2)cc([N+](=O)[O-])cc1[N+](=O)[O-],-0.6,0.0,9,1.0,-4.7,10
Cc1[nH]c2ccccc2c1C(=O)CSc1nc2cc(S(=O)(=O)N3CCCCC3)ccc2o1,0.1,-0.3,17,-0.3,54.9*,3
COc1ccc(/C=C/CN2CCCC(CO)(Cc3cccc(Cl)c3)C2)cc1 (centres undefined),0.9,0.6,12,1.0,97.4*,13
Nc1ccc(O)cc1C(=O)OCC(=O)c1ccc(C2CCCCC2)cc1,-9.0,-0.3,6,-2.7,59.6*,10
C/C(=N/NC(=O)c1ccoc1C)c1ccc(NC(=O)c2ccncc2)cc1,-9.3,-3.6,12,-4.7,5.8,20
O=C(NC(NC(=S)Nc1ccccc1)C(Cl)(Cl)Cl)c1cccc(Cl)c1 (centres undefined),-9.8,0.2,8,3.8,74.9*,22
COc1cc(-c2csc(N3CCOCC3)n2)cc(OC)c1OC,-0.8,0.9,7,6.1,-4.6,263*
Cc1cc2c3c(c1)C1(C(=O)N3C(C)(C)CC2C)C(C#N)=C(N)OC2=C1C(=O)CC(C)(C)C2 (centres undefined),-9.2,0.0,24,1.2,2.9,13
CN1CCN(C(=O)c2ccc(CSc3ccc(Cl)cc3)cc2)CC1,-2.5,0.4,5,-0.7,100.3*,16
O=C(c1ccco1)N(CCCN1CCOCC1)c1nc(-c2ccc(Cl)cc2)cs1,-6.3,9.5,13,8.0,16.6,23
SMILES,PKD1 inh,ABCB1 inh,Avidin bead fluor,ABCG2 inh,L major viab,GSH fluor
CC[N+](CC)(CC)C/C=C/CN1CCCCC1,-19.1,0.8,9,3.1,58.4*,10
Cc1ccc(S(=O)(=O)C2(C(=O)N3CCCCCC3)CC2)cc1,-3.3,1.1,11,5.2,-2.9,31
COc1ccc(C2C(C#N)=C(N)Oc3c2ccc2cccnc32)cc1OC (centres undefined),-0.7,0.9,9,14.9,5.2,17
CCOC(=O)N1CCC(N2CCN(Cc3ccccc3)C(CCO)C2)CC1 (centres undefined),3.9,0.3,12,1.9,50.1*,11
CC(=O)Nc1ccc(NC(=O)COC(=O)C2(c3ccc(Cl)cc3)CCCC2)cc1,-6.7,1.3,4,0.4,74.3*,11
CO/N=C(\CCC(=O)O)c1cccs1,nt,nt,4,nt,nt,nt
COc1cccc2sc(Nc3nc(-c4cc5ccccc5oc4=O)cs3)nc12,18.9,-0.8,10,-7.9,6.0,13
Cc1cc(Cl)ccc1NC(=S)N1CCN(Cc2ccc3c(c2)OCO3)CC1,-1.1,-0.1,7,-0.3,87.5*,24
CC(NC(=O)c1ccc(OC2CCN(S(=O)(=O)N(C)C)CC2)cc1)C1CC1 (centres undefined),1.6,1.1,7,5.2,-1.8,28
NC(=S)N/N=C/c1ncc(C(F)(F)F)cc1Cl,nt,nt,7,nt,nt,nt
Cc1ccccc1CSCC(=O)Nc1c(C)n(C)n(-c2ccccc2)c1=O,-1.9,0.0,10,9.8,-3.6,16
Cc1cccc2c(=O)cc(C)n(Cc3ccccc3)c12,-12.2,1.0,7,19.5,59.2*,3
CC(C)(C)c1ccccc1OCCCCCNCCO,4.0,-0.1,5,0.0,93.0*,28
CC(C)(C)c1ccccc1OCCOCCSc1ncccn1,-6.0,-0.5,17,5.7,96.8*,34
O=C(c1ccccc1)c1ccc(OCC(O)CN2CCCCC2)cc1 (centres undefined),5.7,0.1,10,0.8,89.5*,16
COc1ccc(NCc2nc3ccccc3n2CCOc2ccccc2)cc1,3.6,1.2,8,4.2,86.8*,18
CSc1cccc(NC(=O)C2(S(=O)(=O)c3ccc(C)cc3)CC2)c1,2.8,1.9,16,2.7,37.9,12
CSCSC1=C(C#N)C(c2ccc(Cl)cc2)C(C(C)=O)=C(C)N1 (centres undefined),-10.1,-0.9,11,-2.0,65.5*,25
COC(=O)c1ccc(CSc2nc3c(c(=O)n2-c2ccc(F)cc2)SCC3)o1,2.0,4.7,8,13.3,100.1*,31
CC1(C)CC(=O)C(C(C2=C(O)CC(C)(C)CC2=O)c2ccc(Br)s2)C(=O)C1 (centres undefined),-6.7,-0.6,7,-3.6,44.5,13
CCCc1nn(C)c2c(=O)[nH]c(-c3cc(S(=O)(=O)NC)ccc3OCC)nc12,nt,nt,3,nt,nt,nt
CCNC(=S)N1CCC(n2cnc3ccccc32)CC1,-5.2,0.0,10,0.2,-5.3,17
COc1ccc(-n2c(C)nc3cc(C(=O)NCc4ccc5c(c4)OCO5)ccc32)cc1,-11.4,0.1,13,5.3,82.6*,3
